This is an account of results in ChEMBL document CHEMBL1140690, “5-((4-Aminopiperidin-1-yl)methyl)pyrrolotriazine dual inhibitors of EGFR and HER2 protein tyrosine kinases” (Bioorg Med Chem Lett, 2007).

For data set [1], the target named is Receptor tyrosine-protein kinase erbB-2 (Homo sapiens, UniProt P04626). Description: Inhibition of human recombinant HER2 expressed in insect Sf9 cells.
In data set [2] the target is Tyrosine-protein kinase Lck (Homo sapiens, UniProt P06239). Description: Inhibition of LCK.
Tyrosine-protein kinase Lck, sequence (P06239 whole entry): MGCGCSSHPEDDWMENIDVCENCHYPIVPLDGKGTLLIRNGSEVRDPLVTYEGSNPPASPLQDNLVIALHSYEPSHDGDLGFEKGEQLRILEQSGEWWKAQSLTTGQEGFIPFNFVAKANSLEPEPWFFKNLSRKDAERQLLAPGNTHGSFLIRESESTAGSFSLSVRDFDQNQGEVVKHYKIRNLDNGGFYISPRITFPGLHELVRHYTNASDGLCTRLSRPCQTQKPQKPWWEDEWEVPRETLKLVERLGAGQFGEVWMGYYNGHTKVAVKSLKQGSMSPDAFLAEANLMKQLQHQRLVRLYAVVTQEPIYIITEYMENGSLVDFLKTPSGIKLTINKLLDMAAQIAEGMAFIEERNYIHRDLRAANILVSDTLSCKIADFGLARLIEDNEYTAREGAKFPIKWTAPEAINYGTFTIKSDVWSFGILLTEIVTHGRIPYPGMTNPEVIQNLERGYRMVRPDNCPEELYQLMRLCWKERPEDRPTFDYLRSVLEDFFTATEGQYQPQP
In the next data set the target is MAP kinase p38 (Homo sapiens, UniProt O15264+Q15759+Q16539+P53778). Description: Inhibition of p38. The class given is protein assay. The essentials: (§1)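 Selectivity-panel kinase assays against each named kinase. IC50 reported as the mean of at least three determinations.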
Data set [3] is described as follows: Antitumor activity against human GEO cells xenografted in athymic mouse at 240 mg/kg, […] after 10 days. The class given is functional. To be noted: sc, 240 h. The essentials: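 Established subcutaneous GEO human colon carcinoma xenografts in athymic mice. Compound given orally once daily for 10 days (QD × 10) in Tween 80–PEG400–water (10/40/50).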
(In general: Xenograft models place foreign cells or tissue in a host animal.)

The next data set has as its system HT-29. Put plainly: Antiproliferative activity against human HT29 cells. It counts as functional, cell-based. The essentials: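 HT29 (colon carcinoma) and A2780 (ovarian carcinoma) lines, stated not to rely on EGFR or HER2 signalling, serve as counter-screen lines; proliferation IC50 reported.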
Another data set deals with Liver. Put plainly: Metabolic stability in mouse liver microsomes at 3 uM after 10 mins in presence of NADPH. It counts as ADME, Microsome. The essentials:
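Mouse liver microsomes with NADPH; compound at 3 µM, incubated 10 min; metabolic rate expressed as nmol/min/mg protein.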

Data set [4] in a line: Inhibition of PKA. Also on record: species or system Homo sapiens. The essentials:
(§2)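 Kinase panel IC50s, each reported as the mean of at least three determinations.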

Data set [5] has as its target Vascular endothelial growth factor receptor 2 (Homo sapiens, UniProt P35968). Put plainly: Inhibition of VEGFR2. The essentials:
as §1

The test system of data set [6] is NCI-N87. Put plainly: Antiproliferative activity against human N87 cells.
For the next data set, the system named is HT29. Put plainly: Antiproliferative activity against human HT29 cells.
Data set [7] can be described thus: Drug level in BALB/c mouse plasma at 50 mg/kg, po after 4 hrs. It counts as ADME, organism-based. Also on record: dose 50 mg/kg, route oral. The essentials: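 Single oral 50 mg/kg dose in Tween 80/PEG400/water (10/40/50, v/v/v) to three male Balb/C mice; plasma concentration at 4 h averaged, AUC0–4h also derived.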
The next data set deals with Protein kinase C (PKC). Put plainly: Inhibition of PKC. Also on record: species or system Homo sapiens. The essentials:
as §2

Data set [8] addresses Epidermal growth factor receptor (Homo sapiens, UniProt P00533). Description: Inhibition of human recombinant EGFR expressed in insect Sf9 cells.
The next data set concerns the target CDK2/Cyclin E1 (Homo sapiens, UniProt P24941). Put plainly: Inhibition of CDK2. The method in brief:
as §1

For data set [9], the system named is NCI-N87. Put plainly: Antitumor activity against human N87 cells xenografted in athymic mouse at 180 mg/kg, po QD after 21 days. To be noted: 504 h.
Data set [10] addresses Hepatocyte growth factor receptor (Homo sapiens, UniProt P08581). Put plainly: Inhibition of Met. The method in brief: as §1
Data set [11] can be described thus: AUC (0 to 4 hrs) in BALB/c mouse at 50 mg/kg, po after 4 hrs. Also on record: time < 4 hr, dose 50 mg/kg, route oral. The settings on record: plasma. The class given is ADME, organism-based.
A short description of data set [12]: Antitumor activity against human GEO cells xenografted in athymic mouse at 120 mg/kg, sc QD after 10 days.

Each structure is given as a SMILES string. Some results are limits rather than exact numbers.

The term IC50 denotes the point on the concentration scale where inhibition reaches its midpoint. In general, inhibition in vivo refers to the drop in the measured response relative to a control, in per cent. Broadly, the AUC(0-t) is exposure summed from dosing to a finite time, without extrapolation to infinity. Higher therefore signals more exposure.

Hepatocyte growth factor receptor, sequence (P08581 whole entry): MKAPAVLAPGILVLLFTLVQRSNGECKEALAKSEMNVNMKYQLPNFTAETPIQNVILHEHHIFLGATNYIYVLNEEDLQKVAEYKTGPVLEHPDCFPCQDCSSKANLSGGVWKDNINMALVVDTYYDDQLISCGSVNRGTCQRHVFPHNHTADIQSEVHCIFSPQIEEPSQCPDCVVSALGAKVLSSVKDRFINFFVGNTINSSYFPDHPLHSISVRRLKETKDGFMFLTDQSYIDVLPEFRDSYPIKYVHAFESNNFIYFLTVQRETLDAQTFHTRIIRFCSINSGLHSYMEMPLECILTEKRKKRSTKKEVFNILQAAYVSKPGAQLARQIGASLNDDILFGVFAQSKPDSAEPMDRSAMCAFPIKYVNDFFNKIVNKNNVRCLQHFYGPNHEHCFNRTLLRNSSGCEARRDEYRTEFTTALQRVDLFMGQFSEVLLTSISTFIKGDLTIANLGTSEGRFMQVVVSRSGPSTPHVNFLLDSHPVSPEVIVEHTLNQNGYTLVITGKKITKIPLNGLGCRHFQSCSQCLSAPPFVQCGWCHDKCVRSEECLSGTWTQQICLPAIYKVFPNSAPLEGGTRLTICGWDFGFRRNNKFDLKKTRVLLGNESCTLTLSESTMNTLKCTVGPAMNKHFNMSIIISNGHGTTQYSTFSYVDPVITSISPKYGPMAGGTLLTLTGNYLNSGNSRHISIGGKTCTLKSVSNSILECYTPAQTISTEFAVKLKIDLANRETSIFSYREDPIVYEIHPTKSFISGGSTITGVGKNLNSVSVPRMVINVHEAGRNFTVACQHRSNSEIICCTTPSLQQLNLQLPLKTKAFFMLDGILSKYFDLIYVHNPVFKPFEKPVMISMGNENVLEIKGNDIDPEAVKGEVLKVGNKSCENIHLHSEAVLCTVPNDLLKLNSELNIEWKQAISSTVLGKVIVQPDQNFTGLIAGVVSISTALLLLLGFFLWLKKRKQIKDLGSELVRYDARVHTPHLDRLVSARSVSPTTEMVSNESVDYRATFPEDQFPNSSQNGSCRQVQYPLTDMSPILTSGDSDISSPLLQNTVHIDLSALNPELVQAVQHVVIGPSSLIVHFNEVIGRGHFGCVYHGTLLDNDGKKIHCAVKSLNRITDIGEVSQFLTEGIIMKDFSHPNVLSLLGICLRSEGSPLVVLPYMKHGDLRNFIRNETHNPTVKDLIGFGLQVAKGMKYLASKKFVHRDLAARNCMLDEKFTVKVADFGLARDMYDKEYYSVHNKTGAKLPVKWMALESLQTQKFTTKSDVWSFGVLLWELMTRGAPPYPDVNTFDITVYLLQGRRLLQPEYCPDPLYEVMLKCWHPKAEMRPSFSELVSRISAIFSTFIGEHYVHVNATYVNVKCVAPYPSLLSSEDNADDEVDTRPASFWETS
Receptor tyrosine-protein kinase erbB-2, sequence (P04626 whole entry): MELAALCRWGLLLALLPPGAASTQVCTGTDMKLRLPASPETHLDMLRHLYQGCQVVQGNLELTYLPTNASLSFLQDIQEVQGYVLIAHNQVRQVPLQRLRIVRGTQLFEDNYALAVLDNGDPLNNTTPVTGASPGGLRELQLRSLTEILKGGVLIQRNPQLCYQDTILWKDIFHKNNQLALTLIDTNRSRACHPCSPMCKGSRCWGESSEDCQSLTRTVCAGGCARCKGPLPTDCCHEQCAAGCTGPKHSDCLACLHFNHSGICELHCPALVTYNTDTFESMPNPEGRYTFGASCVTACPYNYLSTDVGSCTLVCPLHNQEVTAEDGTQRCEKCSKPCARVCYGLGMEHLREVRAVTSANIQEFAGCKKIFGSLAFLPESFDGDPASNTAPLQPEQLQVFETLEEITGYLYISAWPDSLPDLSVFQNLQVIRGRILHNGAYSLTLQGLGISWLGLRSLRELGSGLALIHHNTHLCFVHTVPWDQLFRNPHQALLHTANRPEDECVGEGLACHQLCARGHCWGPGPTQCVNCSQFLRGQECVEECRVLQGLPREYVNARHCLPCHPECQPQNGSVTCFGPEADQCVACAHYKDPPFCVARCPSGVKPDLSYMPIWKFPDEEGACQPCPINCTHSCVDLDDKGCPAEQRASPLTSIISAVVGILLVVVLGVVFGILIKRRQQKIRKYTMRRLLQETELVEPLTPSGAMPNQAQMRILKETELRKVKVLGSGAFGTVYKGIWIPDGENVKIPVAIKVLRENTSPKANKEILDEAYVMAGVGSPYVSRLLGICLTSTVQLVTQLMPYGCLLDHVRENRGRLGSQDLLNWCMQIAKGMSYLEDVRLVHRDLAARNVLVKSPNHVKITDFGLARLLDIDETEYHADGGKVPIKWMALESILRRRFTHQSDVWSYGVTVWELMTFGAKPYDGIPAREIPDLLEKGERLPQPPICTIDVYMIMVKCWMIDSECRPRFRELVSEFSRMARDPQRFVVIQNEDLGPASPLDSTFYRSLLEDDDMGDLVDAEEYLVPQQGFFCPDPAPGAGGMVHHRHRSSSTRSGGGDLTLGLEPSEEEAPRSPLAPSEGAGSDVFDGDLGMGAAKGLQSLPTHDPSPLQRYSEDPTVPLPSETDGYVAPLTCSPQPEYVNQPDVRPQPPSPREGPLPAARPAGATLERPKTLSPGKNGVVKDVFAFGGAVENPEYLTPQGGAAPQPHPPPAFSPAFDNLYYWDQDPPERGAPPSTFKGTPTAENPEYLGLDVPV
Vascular endothelial growth factor receptor 2, sequence (P35968 whole entry): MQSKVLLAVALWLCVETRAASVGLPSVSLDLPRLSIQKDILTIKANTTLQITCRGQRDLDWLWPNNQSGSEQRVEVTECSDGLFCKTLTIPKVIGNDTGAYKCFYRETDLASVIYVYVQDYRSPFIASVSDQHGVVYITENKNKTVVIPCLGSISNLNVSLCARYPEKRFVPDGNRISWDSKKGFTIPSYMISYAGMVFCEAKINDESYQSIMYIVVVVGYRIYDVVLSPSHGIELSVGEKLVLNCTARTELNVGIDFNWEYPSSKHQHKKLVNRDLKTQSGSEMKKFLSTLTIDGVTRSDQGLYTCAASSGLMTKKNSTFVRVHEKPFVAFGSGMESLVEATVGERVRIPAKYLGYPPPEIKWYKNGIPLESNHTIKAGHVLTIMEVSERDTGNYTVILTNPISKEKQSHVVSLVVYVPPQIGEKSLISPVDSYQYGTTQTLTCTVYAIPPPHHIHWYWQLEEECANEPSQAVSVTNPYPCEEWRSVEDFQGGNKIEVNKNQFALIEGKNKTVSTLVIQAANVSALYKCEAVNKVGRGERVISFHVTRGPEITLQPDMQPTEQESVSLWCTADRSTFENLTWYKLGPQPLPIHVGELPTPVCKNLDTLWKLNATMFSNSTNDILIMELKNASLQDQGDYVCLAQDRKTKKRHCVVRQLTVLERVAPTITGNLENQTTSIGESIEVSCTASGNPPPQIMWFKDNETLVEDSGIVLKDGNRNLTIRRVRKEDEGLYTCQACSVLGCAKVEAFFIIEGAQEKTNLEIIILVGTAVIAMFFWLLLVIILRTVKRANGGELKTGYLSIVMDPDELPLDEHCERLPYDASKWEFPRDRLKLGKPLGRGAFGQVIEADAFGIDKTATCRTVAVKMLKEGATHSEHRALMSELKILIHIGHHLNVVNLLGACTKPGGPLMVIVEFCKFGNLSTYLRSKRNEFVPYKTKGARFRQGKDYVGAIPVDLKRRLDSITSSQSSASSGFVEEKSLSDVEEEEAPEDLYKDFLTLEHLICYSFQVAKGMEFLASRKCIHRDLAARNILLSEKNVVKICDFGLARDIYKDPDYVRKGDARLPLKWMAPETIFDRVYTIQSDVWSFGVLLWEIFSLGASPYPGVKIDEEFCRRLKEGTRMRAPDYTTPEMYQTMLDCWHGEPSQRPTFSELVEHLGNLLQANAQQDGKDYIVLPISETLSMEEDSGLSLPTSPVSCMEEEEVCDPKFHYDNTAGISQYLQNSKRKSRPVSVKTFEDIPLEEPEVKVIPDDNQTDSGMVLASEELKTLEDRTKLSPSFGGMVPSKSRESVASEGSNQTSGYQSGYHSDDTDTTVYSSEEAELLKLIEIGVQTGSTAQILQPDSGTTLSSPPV

Regarding `NC1CCN(Cc2ccn3ncnc(Nc4ccc5c(cnn5Cc5cccc(F)c5)c4)c23)CC1`, the IC50 was 0.023 µM in data set [1]; 0.71 µM in data set [2]; > 50 µM at MAP kinase p38; 4.3 µM in the data set on HT-29; > 50 µM in data set [4]; 0.48 µM in data set [5]. Moreover, the half-maximal inhibitory concentration (IC50) in the data set on NCI-N87 [6] was determined as 0.035 µM; in the data set with HT29 it was 4.3 µM; against Protein kinase C (PKC), 2.2 µM; in data set [8] it was 0.035 µM; at CDK2/Cyclin E1 it was 1.9 µM; in [10], 3.9 µM. For the same compound, the inhibition in vivo at 240 mg/kg in [3] amounted to 85%. Moreover, the metabolic rate in the data set with Liver stood at 0.05 nmol/min/mg. The compound further had a concentration at 4 h in data set [7] of 2700 nM. Besides, the inhibition in vivo at 180 mg/kg in the data set with NCI-N87 [9] is 133%. Further, the minimal effective dose at 180 mg/kg in the data set on NCI-N87 [9] (read-out: MED) stood at 60 mg/kg. This compound also yielded an AUC(0-t) at 4 h in [11] of 14 µM·h. This compound came in with an MED in [12] of 120 mg/kg.
